ChEMBL document CHEMBL5608194, “Novel neuroprotective 5,6-dihydropyrido[2',1':2,3]imidazo[4,5-c]quinoline derivatives acting through cholinesterase inhibition and CB2 signaling modulation” (Eur J Med Chem, 2024)
pIC50: −log10 of the molar value. Calls of active or inactive are those of the source. The rule behind the calls is not given here.

Columns and labels:
SH-SY5Y [1] = test: Cytotoxicity against human SH-SY5Y cells assessed as cell death at 10 uM incubated for 72 hrs by propidium iodide staining based fluorescence assay; assay type: toxicity
In short: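 SH-SY5Y differentiated to neuron-like phenotype with 10 μM all-trans retinoic acid for 48 h, 20 000 cells/well. Compounds from DMSO stocks (DMSO ≤0.5 %) added, then 72 h exposure. Control wells lysed with 1 % Triton X-100 for 1 min, then all wells stained with propidium iodide for fluorescence read-out. Dead-cell proportion expressed relative to Triton X-100-treated control.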

SH-SY5Y [2] = test: Neuroprotective activity against ATRA-differentiated and 3-NPA induced cell death in human SH-SY5Y cells assessed as cell death at 0.1 uM incubated for 48 hrs by propidium iodide staining based fluorescence assay (reference value: 100%); assay type: functional
In short: (§1)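 ATRA-differentiated SH-SY5Y co-treated with compound and 20 mM 3-nitropropionic acid for 48 h; cell death by propidium iodide fluorescence, 3-NPA-treated signal set to 100 %.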

SH-SY5Y [3] = test: Neuroprotective activity against ATRA-differentiated and 3-NPA induced cell death in human SH-SY5Y cells assessed as cell death at 1 uM incubated for 48 hrs by propidium iodide staining based fluorescence assay (reference value: 100%); assay type: functional; in short: as §1
SH-SY5Y [4] = test: Neuroprotective activity against ATRA-differentiated and 3-NPA induced cell death in human SH-SY5Y cells assessed as cell death at 10 uM incubated for 48 hrs by propidium iodide staining based fluorescence assay (reference value: 100%); assay type: functional; in short: as §1
SH-SY5Y [5] = test: Neuroprotective activity against ATRA-differentiated and MPP+ induced cell death in human SH-SY5Y cells assessed as cell death at 0.1 uM incubated for 24 hrs by propidium iodide staining based fluorescence assay (reference value: 100%); assay type: functional
In short: (§2)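 ATRA-differentiated SH-SY5Y co-treated with compound and 5 mM MPP+ for 24 h; cell death by propidium iodide fluorescence, MPP+-treated signal set to 100 %.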

SH-SY5Y [6] = test: Neuroprotective activity against ATRA-differentiated and MPP+ induced cell death in human SH-SY5Y cells assessed as cell death at 1 uM incubated for 24 hrs by propidium iodide staining based fluorescence assay (reference value: 100%); assay type: functional; in short: as §2
SH-SY5Y [7] = test: Neuroprotective activity against ATRA-differentiated and MPP+ induced cell death in human SH-SY5Y cells assessed as cell death at 10 uM incubated for 24 hrs by propidium iodide staining based fluorescence assay (reference value: 100%); assay type: functional; in short: as §2
SH-SY5Y [8] = test: Neuroprotective activity against ATRA-differentiated and MPP+ induced cell death in human SH-SY5Y cells assessed as cell death at 1 uM by LDH release assay (reference value: 100%); assay type: functional
In short: (§3)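 ATRA-differentiated SH-SY5Y co-treated with 5 mM MPP+ and compound; cell death by commercial LDH release kit; MPP+ value set to 100 %; triplicates on at least three independent days.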

SH-SY5Y [9] = test: Neuroprotective activity against MPP+ induced cell death in human SH-SY5Y cells assessed as cell death at 1 uM by YOPRO-1 staining based assay; assay type: functional
In short: (§4)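 Neuron-like SH-SY5Y co-treated with compound and 5 mM MPP+ for 24 h; centrifuged at 500 × g, medium replaced by 1 μM YO-PRO1 in PBS for 15 min at room temperature; fluorescence 488/530 nm; MPP+ signal set to 100 %; triplicates on at least three independent days.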

SH-SY5Y [10] = test: Neuroprotective activity against MPP+ induced cell death in human SH-SY5Y cells assessed as cell death at 1 uM incubated for 24 hrs by Cas-3, 7 staining based assay; assay type: functional
In short: (§5)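 Caspase-3/7 activation with Ac-DEVD-AFC substrate after 24 h co-treatment of neuron-like SH-SY5Y with compound and 5 mM MPP+; MPP+ signal set to 100 %; triplicates on at least three independent days.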

SH-SY5Y [11] = test: Inhibition of MPP+ induced superoxide radical production in human SH-SY5Y cells at 1 uM incubated for 24 hrs by microplate reader assay (reference value: 100%); assay type: functional
In short: (§6)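 Neuron-like SH-SY5Y co-treated with 5 mM MPP+ and compound for 24 h; centrifuged at 500 × g, medium replaced with 10 μM dihydroethidium in PBS for 30 min, fluorescence 500/580 nm; MPP+ signal set to 100 %; triplicates on at least four independent days.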

SH-SY5Y [12] = test: Inhibition of MPP+ induced mitochondrial superoxide radical production in human SH-SY5Y cells at 0.1 to 10 uM incubated for 24 hrs by MitoSOX staining based microplate reader assay; assay type: functional, cell-based; conditions: dose 0.1-10 µM
In short: (§7)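 Neuron-like SH-SY5Y (20 000 cells/well) co-treated with 5 mM MPP+ and compound for 24 h; plates centrifuged, medium replaced by 5 μM MitoSOX in HBSS, 30 min at 37 °C, fluorescence 500/580 nm; MPP+ signal set to 100 %; triplicates on at least four independent days.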

SH-SY5Y [13] = test: Inhibition of MPP+ induced mitochondrial depolarization in human SH-SY5Y cells at 0.1 uM incubated for 2 hrs by JC10 staining based confocal laser scanning microscopy; assay type: functional
In short: (§8)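 ATRA-differentiated SH-SY5Y co-treated with 5 mM MPP+ and compound for 2 h; mitochondrial membrane potential by JC10 ratiometric red/green signal (plate) and confocal imaging of JC10-stained cells (50 000 cells/well slides); DMSO control set to 100 %; triplicates on three independent days.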

SH-SY5Y [14] = test: Inhibition of MPP+ induced mitochondrial depolarization in human SH-SY5Y cells at 1 uM incubated for 2 hrs by JC10 staining based confocal laser scanning microscopy; assay type: functional; in short: as §8
Acetylcholinesterase = Acetylcholinesterase (Electrophorus electricus, UniProt O42275); test: Inhibition of electric eel AChE using acetylthiocholine as substrate by Ellman's method
Cholinesterase = Cholinesterase (Equus caballus, UniProt P81908); test: Inhibition of equine serum BChE using butyrylthiocholine as substrate by Ellman's method
In short: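 Equine serum BChE (0.2 U/mL final) with 40 μM butyrylthiocholine and 100 μM DTNB, modified Ellman spectrophotometry; compounds from DMSO diluted in water, five inhibitor concentrations; IC50 from regression of v0/vi versus inhibitor concentration; triplicate.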

[15] = Selectivity index, ratio of IC50 for electric eel AChE to IC50 for equine serum BChE
In short: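 Ratio of IC50 values from modified Ellman spectrophotometric assays with electric eel AChE and equine serum BChE. Each used enzyme at 0.2 U/mL final, acetylthiocholine or butyrylthiocholine at 40 μM, and DTNB at 100 μM. Inhibitors were dissolved in DMSO, diluted in water, and tested at five concentrations in triplicate. IC50 came from regression of v0/vi against inhibitor concentration.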

SH-SY5Y [16] = test: Cytotoxicity against human SH-SY5Y cells at 10 uM; assay type: toxicity, cell-based
In short: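 SH-SY5Y differentiated to neuron-like phenotype with 10 μM all-trans retinoic acid for 48 h, 20 000 cells/well, then exposed to compound for 72 h (DMSO ≤0.5 %). Propidium iodide exclusion fluorescence; dead-cell proportion expressed relative to Triton X-100 (1 %, 1 min) lysed control.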

SH-SY5Y [17] = test: Potentiation of MPP+ induced toxicity in human SH-SY5Y cells assessed as increase in cell death at 10 uM; assay type: cell-based
In short: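 Neuron-like SH-SY5Y co-treated for 24 h with 5 mM MPP+, compound and CB2 inverse agonist AM630 or antagonist SR144528 at 0.1, 1 or 10 μM; CB2 ligands also tested alone and with MPP+; cell death read-out; triplicates on three independent days.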

SH-SY5Y [18] = test: Inhibition of MPP+ induced mitochondrial superoxide radical production in human SH-SY5Y cells at 10 uM incubated for 24 hrs by MitoSOX staining based microplate reader assay (reference value: 100%); assay type: functional; in short: as §7
SH-SY5Y [19] = test: Neuroprotective activity against ATRA-differentiated and MPP+ induced cell death in human SH-SY5Y cells assessed as cell death at 10 uM by LDH release assay (reference value: 100%); assay type: functional; in short: as §3
SH-SY5Y [20] = test: Neuroprotective activity against MPP+ induced cell death in human SH-SY5Y cells assessed as cell death at 10 uM by YOPRO-1 staining based assay; assay type: functional; in short: as §4
SH-SY5Y [21] = test: Neuroprotective activity against MPP+ induced cell death in human SH-SY5Y cells assessed as cell death at 10 uM incubated for 24 hrs by Cas-3, 7 staining based assay; assay type: functional; in short: as §5
SH-SY5Y [22] = test: Inhibition of MPP+ induced superoxide radical production in human SH-SY5Y cells at 10 uM incubated for 24 hrs by microplate reader assay (reference value: 100%); assay type: functional; in short: as §6

Sequence of Cholinesterase (P81908 whole entry): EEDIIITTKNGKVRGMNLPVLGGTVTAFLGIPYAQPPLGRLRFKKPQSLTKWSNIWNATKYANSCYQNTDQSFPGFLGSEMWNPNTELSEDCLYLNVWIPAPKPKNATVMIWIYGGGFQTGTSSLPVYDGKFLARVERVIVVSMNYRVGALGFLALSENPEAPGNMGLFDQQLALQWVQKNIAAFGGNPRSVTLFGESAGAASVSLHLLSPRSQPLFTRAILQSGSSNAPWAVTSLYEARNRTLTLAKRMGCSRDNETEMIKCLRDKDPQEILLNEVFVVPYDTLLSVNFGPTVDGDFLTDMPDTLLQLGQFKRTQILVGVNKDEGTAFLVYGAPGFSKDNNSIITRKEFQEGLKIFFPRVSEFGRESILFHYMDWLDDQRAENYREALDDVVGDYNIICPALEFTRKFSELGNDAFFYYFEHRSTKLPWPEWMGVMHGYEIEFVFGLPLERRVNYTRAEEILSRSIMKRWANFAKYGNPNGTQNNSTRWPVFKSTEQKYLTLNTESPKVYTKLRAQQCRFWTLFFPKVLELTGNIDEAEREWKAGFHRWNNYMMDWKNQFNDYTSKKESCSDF
Sequence of Acetylcholinesterase (O42275 whole entry): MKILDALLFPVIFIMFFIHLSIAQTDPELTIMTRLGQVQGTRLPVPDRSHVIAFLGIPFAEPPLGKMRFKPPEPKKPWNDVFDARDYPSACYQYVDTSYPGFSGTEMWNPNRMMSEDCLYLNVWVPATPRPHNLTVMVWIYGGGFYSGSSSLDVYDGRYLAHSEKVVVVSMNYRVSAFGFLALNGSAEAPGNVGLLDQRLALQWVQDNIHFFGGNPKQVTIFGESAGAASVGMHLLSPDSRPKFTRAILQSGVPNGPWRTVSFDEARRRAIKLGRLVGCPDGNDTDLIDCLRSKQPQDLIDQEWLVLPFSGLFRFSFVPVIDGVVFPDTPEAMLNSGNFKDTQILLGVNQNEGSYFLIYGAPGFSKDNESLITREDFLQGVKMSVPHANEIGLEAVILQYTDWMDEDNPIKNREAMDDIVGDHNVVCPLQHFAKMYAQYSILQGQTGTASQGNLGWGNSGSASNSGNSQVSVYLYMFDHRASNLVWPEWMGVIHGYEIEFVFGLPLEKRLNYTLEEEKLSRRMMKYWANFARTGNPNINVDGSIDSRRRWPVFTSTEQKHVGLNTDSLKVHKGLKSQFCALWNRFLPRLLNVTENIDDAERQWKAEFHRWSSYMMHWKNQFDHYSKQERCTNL

Compound	Activity (SH-SY5Y [1])	Activity (SH-SY5Y [2])	Activity (SH-SY5Y [3])	Activity (SH-SY5Y [4])	Activity (SH-SY5Y [5])	Activity (SH-SY5Y [6])	Activity (SH-SY5Y [7])	also measured
Cc1ccn2c3c(nc2c1)-c1ccccc1NC31CCCCC1	11.4%	75.5%	62.6%	55.2%	60.8%	38.2%	75%	Activity (SH-SY5Y [8]): 65.4%; Activity (SH-SY5Y [9]): 58.1%; Activity (SH-SY5Y [10]): 52.6%; inhibition at 1 µM (SH-SY5Y [11]): 67.1%; inhibition (SH-SY5Y [12]): inactive; inhibition at 0.1 µM (SH-SY5Y [13]): 78.7%; inhibition at 1 µM (SH-SY5Y [14]): 100%; pIC50 (Acetylcholinesterase): 4.79; pIC50 (Cholinesterase): 4.98; Ratio IC50 [15]: 1.57
Cc1cccn2c3c(nc12)-c1ccccc1NC31CCC(C)CC1 (configuration not stated)	9%	86%	65%	64.5%	91.8%	53%	94%	
Cc1ccn2c3c(nc2c1)-c1ccccc1NC3(C)C	13%	86.2%	62.4%	52.9%	65.7%	46.1%	59.7%	
COc1ccc(C(=O)c2c(C)n(CCN3CCOCC3)c3cc(I)ccc23)cc1								Activity (SH-SY5Y [16]): Toxic; Activity (SH-SY5Y [17]): > 12%
c1ccc2c(c1)NC1(CCCCCC1)c1c-2nc2ccccn12	10.4%	74%	69.9%	69%	45.8%	28.6%	73.6%	
Cc1ccc(Cn2nc(C(=O)N[C@@H]3C(C)(C)[C@@H]4CC[C@@]3(C)C4)cc2-c2ccc(Cl)c(C)c2)cc1								Activity (SH-SY5Y [16]): Non-Toxic; Activity (SH-SY5Y [17]): Toxic
Cc1ccn2c3c(nc2c1)-c1ccccc1NC31CCCC1	10.4%	86.9%	59%	48.6%	73.1%	31.9%	68.9%	
CC(=O)N[C@@H](CS)C(=O)O [ACETYLCYSTEINE]		95.5%	80.8%	37%				
Brc1ccc2nc3c(n2c1)C1(CCCCCC1)Nc1ccccc1-3	13.5%	90.7%	81.4%	73.5%	56.5%	43.5%	96.4%	
Cc1cccn2c3c(nc12)-c1ccccc1NC31CCCCC1	9.2%	76.6%	66.1%	61.8%	77.7%	44.4%	45.6%	
c1ccc2c(c1)NC1(CCCC1)c1c-2nc2ccccn12	10.1%	67.7%	57.7%	54.5%	63.9%	28.2%	42.6%	
CC1CCC2(CC1)Nc1ccccc1-c1nc3ccccn3c12 (configuration not stated)	12%	82.3%	64.2%	64.5%	67.6%	33.6%	97.3%	
CC1CCC2(CC1)Nc1ccccc1-c1nc3ccc(Br)cn3c12 (configuration not stated)	9.3%	92.1%	71.3%	64%	74.2%	52.3%	126.5%	
Cc1ccn2c3c(nc2c1)-c1ccccc1NC31CCC(C)CC1 (configuration not stated)	10.9%	82.4%	66.8%	67%	61.6%	38.4%	105.9%	
Cc1cccn2c3c(nc12)-c1ccccc1NC31CCCC1	8.2%	79.2%	65.3%	60.5%	86.7%	48%	52.8%	
Brc1ccc2nc3c(n2c1)C1(CCCCC1)Nc1ccccc1-3	12.3%	97.7%	88.4%	59.5%	94.8%	56.5%	33.9%	inhibition at 10 µM (SH-SY5Y [18]): 58.8%; Activity (SH-SY5Y [19]): 64.7%; Activity (SH-SY5Y [20]): 58%; Activity (SH-SY5Y [21]): 55.8%; inhibition at 10 µM (SH-SY5Y [22]): 65.6%; inhibition at 0.1 µM (SH-SY5Y [13]): 91.7%; inhibition at 1 µM (SH-SY5Y [14]): 100%; pIC50 (Acetylcholinesterase): 4.70; pIC50 (Cholinesterase): 4.71; Ratio IC50 [15]: 1.02
Cc1cccn2c3c(nc12)-c1ccccc1NC3(C)C	11%	96.6%	69.9%	56.4%	79.6%	48.6%	70.8%	
Cc1cccn2c3c(nc12)-c1ccccc1NC31CCCCCC1	9.3%	83.8%	71%	60.3%	67.2%	38.8%	91.4%	
